Laboratory results reported in ChEMBL document CHEMBL3352814, “Design, synthesis and biological evaluation of biphenylamide derivatives as Hsp90 C-terminal inhibitors” (Eur J Med Chem, 2015).
Calls of active or inactive are those of the source. The rule behind the calls is not given here.

Key:
[1] = Antiproliferative activity against human SKBR3 cells after 72 hrs by MTS/PMS assay; assay type: functional, cell-based; details: SK-BR-3, 72 h
Outline: (§1)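 Cells kept in 1:1 Advanced DMEM/F12 with non-essential amino acids, 2 mM L-glutamine, penicillin/streptomycin and 10% FBS at 37 °C, 5% CO2. Seeded 2000 cells/well, attached overnight, then given compound at varying concentrations in DMSO (1% final) for 72 h. Viable cells read by MTS/PMS. Normalised to 1% DMSO wells as 100% proliferation. IC50 from separate experiments run in triplicate.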

[2] = test system: MCF7; test: Antiproliferative activity against human MCF7 cells after 72 hrs by MTS/PMS assay; assay type: functional, cell-based; details: MCF7, 72 h; outline: as §1
[3] = biological target: T1, Heat shock protein HSP90 (Homo sapiens) (UniProt P07900+P08238); test: Inhibition of HSP90 in human MCF7 cells assessed as induction of Her2 protein degradation at 0.5 to 5 times antiproliferative IC50 level after 24 hrs by Western blotting method; assay type: cell-based
Outline: (§2)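 MCF-7 cells, grown as for proliferation, treated 24 h with compound in DMSO (1% final). Geldanamycin 0.5 μM and DMSO served as controls. Lysis in cold RIPA with 1 mM PMSF, 2 mM orthovanadate and protease inhibitors, 1 h on ice, then cleared at 14000g, 10 min, 4 °C. BCA protein assay; 20 μg protein run reducing, blotted to nitrocellulose, probed with client antibodies, HRP chemiluminescence. High and low doses were 5-fold and 0.5-fold the antiproliferative value.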

[4] = biological target: T1, Heat shock protein HSP90 (Homo sapiens); test: Inhibition of HSP90 in human MCF7 cells assessed as induction of Raf protein degradation at 0.5 to 5 times antiproliferative IC50 level after 24 hrs by Western blotting method; assay type: cell-based; outline: as §2
[5] = biological target: T1, Heat shock protein HSP90 (Homo sapiens); test: Inhibition of HSP90 in human MCF7 cells assessed as induction of Akt protein degradation at 0.5 to 5 times antiproliferative IC50 level after 24 hrs by Western blotting method; assay type: cell-based; outline: as §2
[6] = biological target: T1, Heat shock protein HSP90 (Homo sapiens); test: Inhibition of HSP90 in human MCF7 cells assessed as induction of Her2 protein degradation at 0.5 times antiproliferative IC50 level after 24 hrs by Western blotting method; assay type: cell-based; outline: as §2
[7] = biological target: T1, Heat shock protein HSP90 (Homo sapiens); test: Inhibition of HSP90 in human MCF7 cells assessed as induction of Raf protein degradation at 0.5 times antiproliferative IC50 level after 24 hrs by Western blotting method; assay type: cell-based; outline: as §2
[8] = biological target: T1, Heat shock protein HSP90 (Homo sapiens); test: Inhibition of HSP90 in human MCF7 cells assessed as induction of Akt protein degradation at 0.5 times antiproliferative IC50 level after 24 hrs by Western blotting method; assay type: cell-based; outline: as §2
[9] = biological target: T1, Heat shock protein HSP90 (Homo sapiens); test: Inhibition of HSP90 in human MCF7 cells assessed as induction of Her2 protein degradation at 0.1 to 5 uM after 24 hrs by Western blotting method; assay type: cell-based; outline: as §2
[10] = biological target: T1, Heat shock protein HSP90 (Homo sapiens); test: Inhibition of HSP90 in human MCF7 cells assessed as induction of Raf protein degradation at 0.1 to 5 uM after 24 hrs by Western blotting method; assay type: cell-based; outline: as §2
[11] = biological target: T1, Heat shock protein HSP90 (Homo sapiens); test: Inhibition of HSP90 in human MCF7 cells assessed as induction of Akt protein degradation at 0.1 to 5 uM after 24 hrs by Western blotting method; assay type: cell-based; outline: as §2

IC50 [2] [nM] | inhibition [3] | inhibition [4] | inhibition [5] | inhibition [6] | inhibition [7] | inhibition [8] | inhibition [9] | inhibition [10] | inhibition [11] | SMILES | IC50 [1] [nM]
580 | Active | Active | Active |  |  |  |  |  |  | CN1CCC(Oc2ccc(-c3ccc(NC(=O)c4ccc5ccccc5c4)cc3)cc2)CC1 | 220
640 |  |  |  | Active | Active | Active | Dose-dependent effect | Dose-dependent effect | Dose-dependent effect | COc1ccc(C(=O)Nc2ccc(-c3ccc(OC4CCN(C)CC4)cc3)cc2)cc1-c1ccc(OC(C)=O)cc1 | 140
1170 |  |  |  | Active | Active | Active |  |  |  | CC(C)=CCc1cc(C(=O)Nc2cccc(-c3cccc(OC4CCN(C)CC4)c3)c2)ccc1O | 2790
580 | Active | Active | Active |  |  |  |  |  |  | CN1CCC(Oc2ccc(-c3ccc(NC(=O)c4cc5ccccc5[nH]4)cc3)cc2)CC1 | 640
520 | inactive | inactive | inactive |  |  |  |  |  |  | CN1CCC(Oc2ccc(-c3ccc(NC(=O)c4ccc(Br)cc4)cc3)cc2)CC1 | 520
2000 |  |  |  | Active | Active | Active |  |  |  | COc1cccc(-c2cc(C(=O)Nc3cccc(-c4cccc(OC5CCN(C)CC5)c4)c3)ccc2OC)c1 | 1620
520 | inactive | inactive | inactive |  |  |  |  |  |  | CN1CCC(Oc2ccc(-c3ccc(NC(=O)c4ccc(Cl)cc4)cc3)cc2)CC1 | 570
1850 |  |  |  | Active | Active | Active |  |  |  | CC(C)=CCc1cc(C(=O)Nc2ccc(-c3ccc(OC4CCN(C)CC4)cc3)cc2)ccc1O | 2270
490 | Active | Active | Active |  |  |  |  |  |  | CN1CCC(Oc2ccc(-c3ccc(NC(=O)c4cccc5ccccc45)cc3)cc2)CC1 | 350
650 | Active | Active | Active |  |  |  |  |  |  | COc1ccc(C(=O)Nc2ccc(-c3ccc(OC4CCN(C)CC4)cc3)cc2)cc1 | 490
710 |  |  |  | Active | Active | Active |  |  |  | COc1cccc(-c2cc(C(=O)Nc3ccc(-c4ccc(OC5CCN(C)CC5)cc4)cc3)ccc2OC)c1 | 470
840 |  |  |  | Active | Active | Active |  |  |  | COc1ccc(C(=O)Nc2ccc(-c3ccc(OC4CCN(C)CC4)cc3)cc2)cc1-c1ccccc1 | 510
320 |  |  |  | Active | Active | Active |  |  |  | COc1ccc(C(=O)Nc2ccc(-c3ccc(OC4CCN(C)CC4)cc3)cc2)cc1-c1cccc(Cl)c1 | 330
580 | inactive | inactive | inactive |  |  |  |  |  |  | CN1CCC(Oc2ccc(-c3ccc(NC(=O)c4ccc(I)cc4)cc3)cc2)CC1 | 310
1690 |  |  |  |  |  |  |  |  |  | COc1cccc(-c2cc(C(=O)Nc3ccc(-c4ccc(OC5CCN(C)CC5)c(C)c4)cc3)ccc2OC)c1 | 830
820 |  |  |  |  |  |  |  |  |  | COc1ccc(C(=O)Nc2ccc(-c3ccc(OC4CCN(C)CC4)cc3)cc2)cc1-c1ccc(Cl)cc1 | 1060
1170 |  |  |  |  |  |  |  |  |  | Cc1ccc(C(=O)Nc2ccc(-c3ccc(OC4CCN(C)CC4)cc3)cc2)cc1I | 930
2710 |  |  |  |  |  |  |  |  |  | CC(=O)Oc1ccc(C(=O)Nc2cccc(-c3ccc(OC4CCN(C)CC4)cc3)c2)cc1CC=C(C)C | 3470
1300 |  |  |  |  |  |  |  |  |  | COc1cccc(-c2cc(C(=O)Nc3ccc(-c4ccc(OC5CCN(C)CC5)cc4[N+](=O)[O-])cc3)ccc2OC)c1 | 1180
1150 | Active | Active | Active |  |  |  |  |  |  | CN1CCC(Oc2ccc(-c3ccc(NC(=O)c4cccc(-c5ccccc5)c4)cc3)cc2)CC1 | 730
1570 |  |  |  |  |  |  |  |  |  | COc1cccc(-c2cc(C(=O)Nc3ccc(-c4ccc(OC5CCN(C)CC5)cc4)c(C)c3)ccc2OC)c1 | 970
3320 |  |  |  |  |  |  |  |  |  | COc1cccc(-c2cc(C(=O)Nc3ccc(-c4ccc(OC5CCN(C)CC5)cc4)c([N+](=O)[O-])c3)ccc2OC)c1 | 2480
2830 |  |  |  |  |  |  |  |  |  | CN1CCC(Oc2ccc(-c3ccc(NC(=O)c4cccc(Cl)c4)cc3)cc2)CC1 | 1940
